The source of these data is ChEMBL document CHEMBL1142419, “Antimycobacterial activities of novel 2-(sub)-3-fluoro/nitro-5,12-dihydro-5-oxobenzothiazolo[3,2-a]quinoline-6-carboxylic acid” (Bioorg Med Chem, 2008).

In brackets after ≈: the same amount, converted by molar mass.

The subject of this assay is Mycobacterium tuberculosis. In words: Antimycobacterial activity against multidrug-resistant Mycobacterium tuberculosis by agar dilution method. It is filed as functional. In a few lines: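 MIC by agar dilution on Middlebrook 7H11 agar supplemented with OADC, following an NCCLS-like procedure, run in duplicate. The MDR-TB clinical isolate was resistant to isoniazid, rifampicin, ethambutol and ofloxacin.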
On the technique in general: In agar dilution, organisms are placed on agar that contains the substance at set levels.
On to `CC(C)(C)OC(=O)NC1C2CN(c3cc4c(cc3[N+](=O)[O-])c(=O)c(C(=O)O)c3sc5ccccc5n34)CC21` (centres undefined), for which the minimal inhibitory concentration (MIC) (as a rule, the lowest concentration that inhibits growth of the organism) turned out to be 0.73 µM (≈ 0.392 µg/mL).
`O=C(O)c1c(=O)c2cc([N+](=O)[O-])c(N3CCC(O)(c4ccc(Cl)cc4)CC3)cc2n2c1sc1ccccc12` showed an MIC of 2.84 µM (≈ 1.56 µg/mL).
To `CC(C)(C)NC(=O)C1c2ccccc2CCN1c1cc2c(cc1[N+](=O)[O-])c(=O)c(C(=O)O)c1sc3ccccc3n12` (centres undefined) belongs 5.49 µM (≈ 3.13 µg/mL).
Consider `O=C(O)c1c(=O)c2cc(F)c(N3CCC(O)(c4ccc(Cl)cc4)CC3)cc2n2c1sc1ccccc12`, for which the MIC was found to be 0.36 µM (≈ 0.188 µg/mL).
Compound `O=C(O)c1c(=O)c2cc(F)c(N3CCN(C(=O)C4COc5ccccc5O4)CC3)cc2n2c1sc1ccccc12` (centres undefined) came in with an MIC of 5.59 µM (≈ 3.13 µg/mL).
`O=C(O)c1c(=O)c2cc(F)c(N3CCSCC3)cc2n2c1sc1ccccc12` registered an MIC of 7.55 µM (≈ 3.13 µg/mL).
`O=C(O)c1cn2c(n1)CN(c1cc3c(cc1[N+](=O)[O-])c(=O)c(C(=O)O)c1sc4ccccc4n13)CC2` displayed an MIC of 0.77 µM (≈ 0.389 µg/mL).
For the compound `O=C(O)c1c(=O)c2cc(F)c(N3CCC(N4CCCCC4)CC3)cc2n2c1sc1ccccc12`, 0.19 µM (≈ 0.0911 µg/mL) was the least that counted as inhibitory (MIC).
Compound `NNC(=O)c1ccncc1` [ISONIAZID] showed an MIC of 45.6 µM (≈ 6.25 µg/mL).
Compound `O=C(O)c1c(=O)c2cc(F)c(N3CCN(C(c4ccccc4)c4ccc(Cl)cc4)CC3)cc2n2c1sc1ccccc12` (centres undefined) showed an MIC of 0.65 µM (≈ 0.389 µg/mL).
For the compound `CCN(CC)C(=O)C1CCCN(c2cc3c(cc2[N+](=O)[O-])c(=O)c(C(=O)O)c2sc4ccccc4n23)C1` (centres undefined), the lowest concentration to inhibit growth (MIC) was 0.75 µM (≈ 0.392 µg/mL).
In the case of `O=C(O)c1c(=O)c2cc([N+](=O)[O-])c(N3CCC4(CC3)OCCO4)cc2n2c1sc1ccccc12`, the MIC turned out to be 0.39 µM (≈ 0.188 µg/mL).
The compound `O=C(O)c1c(=O)c2cc([N+](=O)[O-])c(N3CCC(N4CCCCC4)CC3)cc2n2c1sc1ccccc12` gave an MIC of 1.54 µM (≈ 0.78 µg/mL).
The result for `COc1c(N2CCNC(C)C2)c(F)cc2c(=O)c(C(=O)O)cn(C3CC3)c12` (centres undefined) [GATIFLOXACIN] reads 8.34 µM (≈ 3.13 µg/mL).
The result for `CC(C)(C)NC(=O)C1c2ccccc2CCN1c1cc2c(cc1F)c(=O)c(C(=O)O)c1sc3ccccc3n12` (centres undefined) reads 1.43 µM (≈ 0.777 µg/mL); that for `O=C(O)c1cn2c(n1)CN(c1cc3c(cc1F)c(=O)c(C(=O)O)c1sc4ccccc4n13)CC2`, 0.39 µM (≈ 0.187 µg/mL); that for `Cc1onc(-c2c(F)cccc2F)c1C(=O)N1CCN(c2cc3c(cc2F)c(=O)c(C(=O)O)c2sc4ccccc4n23)CC1`, 5.06 µM (≈ 3.13 µg/mL).
To `CCN(CC)C(=O)C1CCCN(c2cc3c(cc2F)c(=O)c(C(=O)O)c2sc4ccccc4n23)C1` (centres undefined) belongs 0.08 µM (≈ 0.0396 µg/mL); to `COc1cc2c(cc1OC)CN(c1cc3c(cc1F)c(=O)c(C(=O)O)c1sc4ccccc4n13)CC2`, 3.09 µM (≈ 1.56 µg/mL).
As for `O=C(O)c1c(=O)c2cc(F)c(N3CCC(n4c(=O)[nH]c5cc(Cl)ccc54)CC3)cc2n2c1sc1ccccc12`, 5.56 µM (≈ 3.13 µg/mL) was the least that counted as inhibitory (MIC).
Consider `COc1cc2c(cc1OC)CN(c1cc3c(cc1[N+](=O)[O-])c(=O)c(C(=O)O)c1sc4ccccc4n13)CC2`, for which the MIC worked out at 2.93 µM (≈ 1.56 µg/mL).
Compound `O=C(O)c1c(=O)c2cc(F)c(N3CCC4(CC3)OCCO4)cc2n2c1sc1ccccc12` had a minimum inhibitory concentration (MIC) of 0.86 µM (≈ 0.391 µg/mL).
Compound `CC(C)(C)OC(=O)NC1C2CN(c3cc4c(cc3F)c(=O)c(C(=O)O)c3sc5ccccc5n34)CC21` (centres undefined) had an MIC of 0.18 µM (≈ 0.0917 µg/mL).
With `O=C(O)c1c(=O)c2cc(F)c(N3CCN(Cc4ccc5c(c4)OCO5)CC3)cc2n2c1sc1ccccc12`, the lowest concentration to inhibit growth (MIC) was 5.89 µM (≈ 3.13 µg/mL).
